What is called Ki is a dissociation constant, usually derived from enzyme kinetics or from competition with a known ligand. Read a high Ki as weaker binding. In general, IC50 refers to the midpoint of a concentration-inhibition curve. A higher IC50 goes with lower potency. The term GI50 denotes the concentration that inhibits growth by half. Lower therefore signals more potent growth inhibition. Usually solubility stands for how much of the substance goes into solution per volume.

The results in this text go back to ChEMBL document CHEMBL3286368, “Delayed and Prolonged Histone Hyperacetylation with a Selective HDAC1/HDAC2 Inhibitor” (ACS Med Chem Lett, 2014).

The target of data set [1] is Voltage-gated inwardly rectifying potassium channel KCNH2 (Homo sapiens, UniProt Q12809). Put plainly: Binding affinity to human ERG.
For another data set, the target named is Histone deacetylase 1 (Homo sapiens, UniProt Q13547). The format is cell-based, HEK293F.
A further data set deals with HCT-116. Put plainly: cells. The format is functional, Homo sapiens. As to conditions: Homo sapiens, HCT-116, 72 h.
A short description of data set [2]: Solubility of the compound. The format is physicochemical. Summed up: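 Solubility determined on the bis-HCl salt, reported in mg/mL.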

Chain of Voltage-gated inwardly rectifying potassium channel KCNH2 (Q12809 whole entry): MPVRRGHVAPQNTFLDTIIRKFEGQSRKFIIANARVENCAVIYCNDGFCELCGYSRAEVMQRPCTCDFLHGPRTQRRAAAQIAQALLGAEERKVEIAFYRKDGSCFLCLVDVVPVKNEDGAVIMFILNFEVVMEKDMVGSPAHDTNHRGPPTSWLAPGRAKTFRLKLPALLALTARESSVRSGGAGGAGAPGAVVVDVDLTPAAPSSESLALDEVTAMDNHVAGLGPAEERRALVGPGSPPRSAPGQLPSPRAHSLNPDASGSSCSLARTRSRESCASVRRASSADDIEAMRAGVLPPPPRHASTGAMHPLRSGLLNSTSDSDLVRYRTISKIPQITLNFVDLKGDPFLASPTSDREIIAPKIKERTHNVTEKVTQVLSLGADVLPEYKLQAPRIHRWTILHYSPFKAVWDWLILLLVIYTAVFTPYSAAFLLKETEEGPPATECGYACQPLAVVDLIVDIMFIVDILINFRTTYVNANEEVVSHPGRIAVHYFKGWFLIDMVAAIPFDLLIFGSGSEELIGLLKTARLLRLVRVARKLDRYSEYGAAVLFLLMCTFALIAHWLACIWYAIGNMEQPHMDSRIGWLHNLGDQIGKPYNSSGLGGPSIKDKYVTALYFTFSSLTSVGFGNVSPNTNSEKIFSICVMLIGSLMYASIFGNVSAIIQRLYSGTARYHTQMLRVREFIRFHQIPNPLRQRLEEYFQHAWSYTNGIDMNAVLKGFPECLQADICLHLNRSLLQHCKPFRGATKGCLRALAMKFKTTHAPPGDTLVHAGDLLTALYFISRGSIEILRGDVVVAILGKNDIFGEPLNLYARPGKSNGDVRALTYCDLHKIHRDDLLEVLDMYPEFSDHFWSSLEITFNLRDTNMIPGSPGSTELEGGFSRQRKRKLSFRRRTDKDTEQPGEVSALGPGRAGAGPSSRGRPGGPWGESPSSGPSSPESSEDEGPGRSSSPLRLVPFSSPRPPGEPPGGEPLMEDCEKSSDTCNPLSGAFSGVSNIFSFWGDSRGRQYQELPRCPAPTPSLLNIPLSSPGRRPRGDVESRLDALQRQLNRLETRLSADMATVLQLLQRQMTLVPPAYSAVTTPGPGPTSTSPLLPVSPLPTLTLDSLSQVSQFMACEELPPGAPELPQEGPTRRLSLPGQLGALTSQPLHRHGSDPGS
Chain of Histone deacetylase 1 (Q13547 whole entry): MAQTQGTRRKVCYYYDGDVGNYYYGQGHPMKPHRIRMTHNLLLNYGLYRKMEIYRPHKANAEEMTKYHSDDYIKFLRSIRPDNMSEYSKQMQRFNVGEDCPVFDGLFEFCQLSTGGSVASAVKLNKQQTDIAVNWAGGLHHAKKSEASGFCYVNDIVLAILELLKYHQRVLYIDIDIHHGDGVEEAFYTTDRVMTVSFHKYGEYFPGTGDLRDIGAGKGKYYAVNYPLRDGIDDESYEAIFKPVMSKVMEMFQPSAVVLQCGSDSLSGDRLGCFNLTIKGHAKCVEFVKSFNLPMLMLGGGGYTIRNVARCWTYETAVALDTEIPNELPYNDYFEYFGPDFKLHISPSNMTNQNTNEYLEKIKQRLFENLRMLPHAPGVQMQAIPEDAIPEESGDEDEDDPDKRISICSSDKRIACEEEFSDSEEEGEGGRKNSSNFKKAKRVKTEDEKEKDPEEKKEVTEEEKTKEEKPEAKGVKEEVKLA

For the compound `Nc1ccc(-c2ccsc2)cc1NC(=O)c1ccc(N2CCC3(CC2)CNC(=O)O3)nc1`, the Ki in data set [1] is > 30000 nM. Half-maximal inhibition at Histone deacetylase 1 (IC50) was put at 11 nM. Further, in the data set with HCT-116, the concentration for 50% growth inhibition (GI50) was 270 nM.
The matching figures for `Cc1csc(-c2ccc(N)c(NC(=O)c3ccc(N4CCC5(CC4)CNC(=O)O5)nc3)c2)c1`: 2000 nM, 14 nM and 890 nM.
In turn, `Nc1ccc(-c2ccccc2)cc1NC(=O)c1ccc(N2CCC3(CC2)CNC(=O)O3)nc1` showed a Ki in data set [1] of 3400 nM. The compound further gave an IC50 on Histone deacetylase 1 of 17 nM. In the data set on HCT-116, the GI50 worked out at 490 nM.
`Nc1ccc(-c2ccc(F)cc2)cc1NC(=O)c1ccc(N2CCC3(CC2)CNC(=O)O3)nc1` had a Ki in data set [1] of 620 nM. Further, the midpoint of inhibition against Histone deacetylase 1, the IC50, lay at 20 nM. The compound also came in with a 50% growth inhibitory concentration (GI50) in the data set on HCT-116 of 710 nM.
On the same counts, the results for `Cn1cc(-c2ccc(N)c(NC(=O)c3ccc(N4CCC5(CC4)CNC(=O)O5)nc3)c2)cn1` are > 10000 nM, 18 nM and 2120 nM.
On the same counts, the results for `Cn1cnc(-c2ccc(N)c(NC(=O)c3ccc(N4CCC5(CC4)CNC(=O)O5)nc3)c2)c1` are > 10000 nM, 51 nM and 4650 nM.
As for `Nc1ccccc1NC(=O)c1ccc(N2CCC3(CC2)CNC(=O)O3)nc1`, in data set [1], the Ki was > 10000 nM. In addition, the IC50 against Histone deacetylase 1 came out at 580 nM. In addition, in the data set with HCT-116, it took 5080 nM to inhibit growth by half (GI50).
In the case of `Cl.Nc1ccc(-c2cccs2)cc1NC(=O)c1ccc(N2CCC3(CC2)CNC(=O)O3)nc1`, in data set [2], the solubility is 1300 µg/mL.
